In article PMC5615838 (Toxicology Reports, 2016):

Legend:
[1] = pharmacokinetics and oral bioavailability of S6821; format: in vivo, rat
[2] = target: CYP2C19 (Homo sapiens, UniProt P33261); experiment: CYP inhibition, LC–MS/MS assay in human liver microsomes; format: in vitro ADME; conditions: pooled human liver microsomes, probe S-mephenytoin
Summary of the method: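 Follow-up CYP panel in pooled human liver microsomes with CYP-specific probe substrates; CYP-specific metabolites quantified by LC-MS/MS. Test compound at 10 μM. Percent inhibition reported.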

[3] = dose range-finding developmental toxicity study; format: in vivo, rat; conditions: 125, 250, 500, 1000 mg/kg bw/day oral gavage, gestation days 6-20
[4] = toxicokinetics in 90-day toxicity study; format: in vivo, rat; conditions: for AUC(0-t) / Cmax: rat, plasma, po; for AUC(0-t): AUC0-24h
Summary of the method: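 In the 90-day dietary study (10, 30, 100 mg/kg bw/day), plasma taken at 6 time points over 24 h on Day 7, Week 6 and Week 13, assayed by validated LC-MS/MS. […] Accumulation ratio = AUC0-24h at Week 6 or 13 / Day 7.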

[5] = 28-day dose-range finding toxicity study, diet; format: in vivo, rat; conditions: 28 days
Summary of the method: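 Crl:CD(SD) rats, 5/sex/group, fed test compound in the diet at 10, 30 or 100 mg/kg bw/day for 28 days, with a vehicle-diet control group of 5/sex. Assessed survival, clinical signs, body weight, food consumption, hematology, clinical chemistry, organ weights and gross pathology. Livers examined microscopically in the 0 and 100 mg/kg bw/day groups.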

[6] = male, Sprague-Dawley, rat, plasma, iv, 1 mg/kg
[7] = male, Sprague-Dawley, rat, plasma, po, 10 mg/kg
[8] = male, Sprague-Dawley, rat, plasma, po, 30 mg/kg
[9] = male, Sprague-Dawley, rat, plasma, po, 100 mg/kg
[10] = female, Sprague-Dawley [Crl:CD(SD)], 10 mg/kg, Day 7, 10 mg/kg bw, F
[11] = female, Sprague-Dawley [Crl:CD(SD)], 10 mg/kg, Week 13, 10 mg/kg bw, F
[12] = female, Sprague-Dawley [Crl:CD(SD)], 30 mg/kg, Day 7, 30 mg/kg bw, F
[13] = female, Sprague-Dawley [Crl:CD(SD)], 30 mg/kg, Week 13, 30 mg/kg bw, F
[14] = female, Sprague-Dawley [Crl:CD(SD)], 100 mg/kg, Day 7, 100 mg/kg bw, F
[15] = female, Sprague-Dawley [Crl:CD(SD)], 100 mg/kg, Week 13, 100 mg/kg bw, F
[16] = female, Sprague-Dawley, 10 mg/kg, Week 6, 10 mg/kg bw, F
[17] = female, Sprague-Dawley, 30 mg/kg, Week 6, 30 mg/kg bw, F
[18] = female, Sprague-Dawley, 100 mg/kg, Week 6, 100 mg/kg bw, F
[19] = male, Sprague-Dawley [Crl:CD(SD)], 10 mg/kg, Day 7, 10 mg/kg bw, M
[20] = male, Sprague-Dawley [Crl:CD(SD)], 10 mg/kg, Week 13, 10 mg/kg bw, M
[21] = male, Sprague-Dawley [Crl:CD(SD)], 30 mg/kg, Day 7, 30 mg/kg bw, M
[22] = male, Sprague-Dawley [Crl:CD(SD)], 30 mg/kg, Week 13, 30 mg/kg bw, M
[23] = male, Sprague-Dawley [Crl:CD(SD)], 100 mg/kg, Day 7, 100 mg/kg bw, M
[24] = male, Sprague-Dawley [Crl:CD(SD)], 100 mg/kg, Week 13, 100 mg/kg bw, M
[25] = male, Sprague-Dawley, 10 mg/kg, Week 6, 10 mg/kg bw, M
[26] = male, Sprague-Dawley, 30 mg/kg, Week 6, 30 mg/kg bw, M
[27] = male, Sprague-Dawley, 100 mg/kg, Week 6, 100 mg/kg bw, M

Chain of CYP2C19 (P33261 whole entry): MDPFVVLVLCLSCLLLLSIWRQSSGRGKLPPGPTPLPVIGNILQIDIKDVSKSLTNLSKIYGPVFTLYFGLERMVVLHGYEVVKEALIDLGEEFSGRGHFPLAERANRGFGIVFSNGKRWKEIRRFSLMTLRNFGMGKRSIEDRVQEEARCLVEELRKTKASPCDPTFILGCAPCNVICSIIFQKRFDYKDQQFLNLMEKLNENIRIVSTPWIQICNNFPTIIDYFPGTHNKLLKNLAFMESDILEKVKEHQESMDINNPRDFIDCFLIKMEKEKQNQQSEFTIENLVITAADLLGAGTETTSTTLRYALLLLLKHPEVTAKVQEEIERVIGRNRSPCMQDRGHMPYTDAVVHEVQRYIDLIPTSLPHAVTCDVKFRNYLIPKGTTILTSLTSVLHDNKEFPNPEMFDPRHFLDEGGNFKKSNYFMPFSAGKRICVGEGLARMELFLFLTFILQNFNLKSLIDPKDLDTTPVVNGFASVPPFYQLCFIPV

Cc1noc(C)c1Cn1cc(N2C(=O)CN(Cc3cccc(O)c3)C2=O)cn1 [S6821, 3-(1-((3,5-dimethylisoxazol-4-yl)methyl)-1H-pyrazol-4-yl)-1-(3-hydroxybenzyl)imidazolidine-2,4-dione]
AUC0-last/dose ([1]; iv 1.0 mg/kg bw S6821): 161 ng·h/mL/mg/kg
Vss, times the total body water volume in the rat ([1]; iv, body water 668 mL/kg): 0.84 times
CL as % of hepatic blood flow in the rat ([1]; iv, hepatic blood flow 55.2 mL/min/kg): 190%
AUC(0-t) [1, 6]: 161 ng·h/mL
Cmax [1, 6]: 619 ng/mL
Tmax [1, 6]: 4.8 min
Vd [1, 6]: 0.563 L/kg
clearance [1, 6]: 105 mL/min/kg
half-life [1, 6]: 6 min
AUC(0-t) [1, 7]: 28 ng·h/mL
Cmax [1, 7]: 12.3 ng/mL
Tmax [1, 7]: 30 min
bioavailability [1, 7]: 1.74%
half-life [1, 7]: 120 min
AUC(0-t) [1, 8]: 201 ng·h/mL
Cmax [1, 8]: 38.5 ng/mL
Tmax [1, 8]: 30 min
bioavailability [1, 8]: 4.16%
half-life [1, 8]: 426 min
AUC(0-t) [1, 9]: 410 ng·h/mL
Cmax [1, 9]: 68.1 ng/mL
Tmax [1, 9]: 30 min
bioavailability [1, 9]: 2.55%
half-life [1, 9]: 258 min
AUC0-last/dose ([1]; oral gavage 10 mg/kg bw S6821): 2.80 ng·h/mL/mg/kg
AUC0-last/dose ([1]; oral gavage 30 mg/kg bw S6821): 6.70 ng·h/mL/mg/kg
AUC0-last/dose ([1]; oral gavage 100 mg/kg bw S6821): 4.10 ng·h/mL/mg/kg
inhibition at 10 µM [2]: 8%
Findings [3]: No maternal toxicity or effect on intrauterine growth up to 1000 mg/kg bw/day
Cmax and AUC0-24h higher than predicted from a linear relationship ([4]; 100 mg/kg bw/day, females): ~1.3 fold
Cmax and AUC0-24h lower than predicted from a linear relationship ([4]; 100 mg/kg bw/day, males): ~32%
AUC0-24h/dose ([4]; Day 7, 10 mg/kg bw, F): 12.2 ng·h/mL/mg/kg
AUC0-24h Ratio ([4]; Day 7, 10 mg/kg bw, F): 1
Cmax Ratio ([4]; Day 7, 10 mg/kg bw, F): 1
AUC0-24h/dose ([4]; Day 7, 10 mg/kg bw, M): 11.8 ng·h/mL/mg/kg
AUC0-24h Ratio ([4]; Day 7, 10 mg/kg bw, M): 1
Cmax Ratio ([4]; Day 7, 10 mg/kg bw, M): 1
AUC0-24h/dose ([4]; Day 7, 30 mg/kg bw, F): 14.5 ng·h/mL/mg/kg
AUC0-24h Ratio ([4]; Day 7, 30 mg/kg bw, F): 3.5
Cmax Ratio ([4]; Day 7, 30 mg/kg bw, F): 3.8
AUC0-24h/dose ([4]; Day 7, 30 mg/kg bw, M): 9.83 ng·h/mL/mg/kg
AUC0-24h Ratio ([4]; Day 7, 30 mg/kg bw, M): 2.5
Cmax Ratio ([4]; Day 7, 30 mg/kg bw, M): 2.8
AUC0-24h/dose ([4]; Day 7, 100 mg/kg bw, F): 15.0 ng·h/mL/mg/kg
AUC0-24h Ratio ([4]; Day 7, 100 mg/kg bw, F): 12.3
Cmax Ratio ([4]; Day 7, 100 mg/kg bw, F): 13.7
AUC0-24h/dose ([4]; Day 7, 100 mg/kg bw, M): 8.44 ng·h/mL/mg/kg
AUC0-24h Ratio ([4]; Day 7, 100 mg/kg bw, M): 7.2
Cmax Ratio ([4]; Day 7, 100 mg/kg bw, M): 6.8
ACUM Ratio ([4]; Week 6, 10 mg/kg bw, F): 0.93
AUC0-24h/dose ([4]; Week 6, 10 mg/kg bw, F): 11.3 ng·h/mL/mg/kg
AUC0-24h Ratio ([4]; Week 6, 10 mg/kg bw, F): 1
Cmax Ratio ([4]; Week 6, 10 mg/kg bw, F): 1
ACUM Ratio ([4]; Week 6, 10 mg/kg bw, M): 1.07
AUC0-24h/dose ([4]; Week 6, 10 mg/kg bw, M): 12.6 ng·h/mL/mg/kg
AUC0-24h Ratio ([4]; Week 6, 10 mg/kg bw, M): 1
Cmax Ratio ([4]; Week 6, 10 mg/kg bw, M): 1
ACUM Ratio ([4]; Week 6, 30 mg/kg bw, F): 0.76
AUC0-24h/dose ([4]; Week 6, 30 mg/kg bw, F): 11.0 ng·h/mL/mg/kg
AUC0-24h Ratio ([4]; Week 6, 30 mg/kg bw, F): 2.9
Cmax Ratio ([4]; Week 6, 30 mg/kg bw, F): 2.8
ACUM Ratio ([4]; Week 6, 30 mg/kg bw, M): 0.99
AUC0-24h/dose ([4]; Week 6, 30 mg/kg bw, M): 9.77 ng·h/mL/mg/kg
AUC0-24h Ratio ([4]; Week 6, 30 mg/kg bw, M): 2.3
Cmax Ratio ([4]; Week 6, 30 mg/kg bw, M): 2.3
ACUM Ratio ([4]; Week 6, 100 mg/kg bw, F): 0.87
AUC0-24h/dose ([4]; Week 6, 100 mg/kg bw, F): 13.0 ng·h/mL/mg/kg
AUC0-24h Ratio ([4]; Week 6, 100 mg/kg bw, F): 11.5
Cmax Ratio ([4]; Week 6, 100 mg/kg bw, F): 15.1
ACUM Ratio ([4]; Week 6, 100 mg/kg bw, M): 0.90
AUC0-24h/dose ([4]; Week 6, 100 mg/kg bw, M): 7.58 ng·h/mL/mg/kg
AUC0-24h Ratio ([4]; Week 6, 100 mg/kg bw, M): 6.0
Cmax Ratio ([4]; Week 6, 100 mg/kg bw, M): 4.1
ACUM Ratio ([4]; Week 13, 10 mg/kg bw, F): 1.02
AUC0-24h/dose ([4]; Week 13, 10 mg/kg bw, F): 12.5 ng·h/mL/mg/kg
AUC0-24h Ratio ([4]; Week 13, 10 mg/kg bw, F): 1
Cmax Ratio ([4]; Week 13, 10 mg/kg bw, F): 1
ACUM Ratio ([4]; Week 13, 10 mg/kg bw, M): 1.04
AUC0-24h/dose ([4]; Week 13, 10 mg/kg bw, M): 12.3 ng·h/mL/mg/kg
AUC0-24h Ratio ([4]; Week 13, 10 mg/kg bw, M): 1
Cmax Ratio ([4]; Week 13, 10 mg/kg bw, M): 1
ACUM Ratio ([4]; Week 13, 30 mg/kg bw, F): 0.79
AUC0-24h/dose ([4]; Week 13, 30 mg/kg bw, F): 11.5 ng·h/mL/mg/kg
AUC0-24h Ratio ([4]; Week 13, 30 mg/kg bw, F): 2.8
Cmax Ratio ([4]; Week 13, 30 mg/kg bw, F): 2.4
ACUM Ratio ([4]; Week 13, 30 mg/kg bw, M): 1.03
AUC0-24h/dose ([4]; Week 13, 30 mg/kg bw, M): 10.2 ng·h/mL/mg/kg
AUC0-24h Ratio ([4]; Week 13, 30 mg/kg bw, M): 2.5
Cmax Ratio ([4]; Week 13, 30 mg/kg bw, M): 3.1
ACUM Ratio ([4]; Week 13, 100 mg/kg bw, F): 1.11
AUC0-24h/dose ([4]; Week 13, 100 mg/kg bw, F): 16.7 ng·h/mL/mg/kg
AUC0-24h Ratio ([4]; Week 13, 100 mg/kg bw, F): 13.4
Cmax Ratio ([4]; Week 13, 100 mg/kg bw, F): 12.9
ACUM Ratio ([4]; Week 13, 100 mg/kg bw, M): 1.10
AUC0-24h/dose ([4]; Week 13, 100 mg/kg bw, M): 9.25 ng·h/mL/mg/kg
AUC0-24h Ratio ([4]; Week 13, 100 mg/kg bw, M): 7.5
Cmax Ratio ([4]; Week 13, 100 mg/kg bw, M): 9.1
AUC(0-t) [4, 10]: 122 ng·h/mL
AUC(0-t) [4, 11]: 125 ng·h/mL
Cmax [4, 10]: 7.22 ng/mL
Cmax [4, 11]: 8.32 ng/mL
AUC(0-t) [4, 12]: 436 ng·h/mL
AUC(0-t) [4, 13]: 344 ng·h/mL
Cmax [4, 12]: 27.7 ng/mL
Cmax [4, 13]: 19.8 ng/mL
AUC(0-t) [4, 14]: 1500 ng·h/mL
AUC(0-t) [4, 15]: 1670 ng·h/mL
Cmax [4, 14]: 99 ng/mL
Cmax [4, 15]: 107 ng/mL
AUC(0-t) [4, 16]: 113 ng·h/mL
Cmax [4, 16]: 6.34 ng/mL
AUC(0-t) [4, 17]: 331 ng·h/mL
Cmax [4, 17]: 17.5 ng/mL
AUC(0-t) [4, 18]: 1300 ng·h/mL
Cmax [4, 18]: 95.6 ng/mL
AUC(0-t) [4, 19]: 118 ng·h/mL
AUC(0-t) [4, 20]: 123 ng·h/mL
Cmax [4, 19]: 6.05 ng/mL
Cmax [4, 20]: 5.99 ng/mL
AUC(0-t) [4, 21]: 295 ng·h/mL
AUC(0-t) [4, 22]: 305 ng·h/mL
Cmax [4, 21]: 16.7 ng/mL
Cmax [4, 22]: 18.3 ng/mL
AUC(0-t) [4, 23]: 844 ng·h/mL
AUC(0-t) [4, 24]: 925 ng·h/mL
Cmax [4, 23]: 41.4 ng/mL
Cmax [4, 24]: 54.7 ng/mL
AUC(0-t) [4, 25]: 126 ng·h/mL
Cmax [4, 25]: 10.7 ng/mL
AUC(0-t) [4, 26]: 293 ng·h/mL
Cmax [4, 26]: 24.6 ng/mL
AUC(0-t) [4, 27]: 758 ng·h/mL
Cmax [4, 27]: 43.7 ng/mL
MTD ([5]; 10, 30, 100 mg/kg bw/day food ad-mix, male & female): > 100 mg/kg bw/day
Findings ([5]; up to 100 mg/kg bw/day): No test-article related findings
